Data reported in ChEMBL document CHEMBL4145546, “A multidisciplinary study of 3-(β-d-glucopyranosyl)-5-substituted-1,2,4-triazole derivatives as glycogen phosphorylase inhibitors: Computation, synthesis, crystallography and kinetics reveal new potent inhibitors” (Eur J Med Chem, 2018).
The source made the active and inactive calls. The calls are words filed in the database; no cut-off is given here.

Assays:
[1] = target: T1, Glycogen phosphorylase, muscle form (Oryctolagus cuniculus, UniProt P00489); experiment: Inhibition of rabbit muscle glycogen phosphorylase-b assessed as release of inorganic phosphate using glucose-1-phosphate as substrate in presence of AMP and glycogen by spectrophotometric method
T1 sequence (P00489 whole entry): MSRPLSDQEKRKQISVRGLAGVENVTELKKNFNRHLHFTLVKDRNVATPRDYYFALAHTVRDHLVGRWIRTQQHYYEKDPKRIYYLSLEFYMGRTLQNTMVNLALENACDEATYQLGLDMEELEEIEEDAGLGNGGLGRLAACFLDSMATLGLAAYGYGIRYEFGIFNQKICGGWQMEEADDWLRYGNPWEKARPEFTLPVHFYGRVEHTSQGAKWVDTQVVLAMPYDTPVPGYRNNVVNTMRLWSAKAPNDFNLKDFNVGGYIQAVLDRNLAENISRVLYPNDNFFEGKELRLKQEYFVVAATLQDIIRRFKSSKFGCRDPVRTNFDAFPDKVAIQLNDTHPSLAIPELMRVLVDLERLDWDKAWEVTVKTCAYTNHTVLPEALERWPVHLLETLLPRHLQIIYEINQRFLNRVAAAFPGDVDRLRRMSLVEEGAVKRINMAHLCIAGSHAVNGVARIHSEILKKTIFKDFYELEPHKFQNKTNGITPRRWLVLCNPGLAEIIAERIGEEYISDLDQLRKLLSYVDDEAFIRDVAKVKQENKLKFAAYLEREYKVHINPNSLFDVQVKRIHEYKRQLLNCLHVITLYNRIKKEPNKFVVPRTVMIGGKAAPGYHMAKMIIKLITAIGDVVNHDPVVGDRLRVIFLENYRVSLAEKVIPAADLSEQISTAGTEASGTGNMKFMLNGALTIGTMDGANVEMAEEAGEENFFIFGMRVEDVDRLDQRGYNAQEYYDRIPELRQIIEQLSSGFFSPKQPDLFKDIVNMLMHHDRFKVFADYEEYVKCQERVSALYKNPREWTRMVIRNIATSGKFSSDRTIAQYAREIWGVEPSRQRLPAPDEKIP
In short: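 GPb was purified from rabbit skeletal muscle and used at 3 μg/mL at 30 °C, synthesis direction. Medium was 30 mM imidazole/HCl pH 6.8, 60 mM KCl, 0.6 mM EDTA, 0.6 mM DTT, 0.2% w/v glycogen and 1 mM AMP, with Glc-1-P and inhibitor varied. Initial rates came from pseudo-first-order constants of spectrophotometric phosphate release at five time points, fitted by non-linear regression.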

[2] = target: T1, Glycogen phosphorylase, muscle form; experiment: Inhibition of rabbit muscle glycogen phosphorylase-a assessed as release of inorganic phosphate using glucose-1-phosphate as substrate in presence of glycogen by spectrophotometric method
In short: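 Rabbit muscle GPa was made by phosphorylating purified rabbit skeletal muscle GPb and used at 3 μg/mL, without AMP. Buffer was 30 mM imidazole/HCl pH 6.8 with 60 mM KCl, 0.6 mM EDTA, 0.6 mM DTT and 0.2% w/v glycogen, with varied Glc-1-P and inhibitor, at 30 °C. Phosphate release was measured spectrophotometrically at five intervals, and data were fitted non-linearly.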

[3] = target: T2, Glycogen phosphorylase, liver form (Homo sapiens, UniProt P06737); experiment: Inhibition of human liver glycogen phosphorylase-a assessed as release of inorganic phosphate using glucose-1-phosphate as substrate in presence of glycogen by spectrophotometric method
T2 sequence (P06737 whole entry): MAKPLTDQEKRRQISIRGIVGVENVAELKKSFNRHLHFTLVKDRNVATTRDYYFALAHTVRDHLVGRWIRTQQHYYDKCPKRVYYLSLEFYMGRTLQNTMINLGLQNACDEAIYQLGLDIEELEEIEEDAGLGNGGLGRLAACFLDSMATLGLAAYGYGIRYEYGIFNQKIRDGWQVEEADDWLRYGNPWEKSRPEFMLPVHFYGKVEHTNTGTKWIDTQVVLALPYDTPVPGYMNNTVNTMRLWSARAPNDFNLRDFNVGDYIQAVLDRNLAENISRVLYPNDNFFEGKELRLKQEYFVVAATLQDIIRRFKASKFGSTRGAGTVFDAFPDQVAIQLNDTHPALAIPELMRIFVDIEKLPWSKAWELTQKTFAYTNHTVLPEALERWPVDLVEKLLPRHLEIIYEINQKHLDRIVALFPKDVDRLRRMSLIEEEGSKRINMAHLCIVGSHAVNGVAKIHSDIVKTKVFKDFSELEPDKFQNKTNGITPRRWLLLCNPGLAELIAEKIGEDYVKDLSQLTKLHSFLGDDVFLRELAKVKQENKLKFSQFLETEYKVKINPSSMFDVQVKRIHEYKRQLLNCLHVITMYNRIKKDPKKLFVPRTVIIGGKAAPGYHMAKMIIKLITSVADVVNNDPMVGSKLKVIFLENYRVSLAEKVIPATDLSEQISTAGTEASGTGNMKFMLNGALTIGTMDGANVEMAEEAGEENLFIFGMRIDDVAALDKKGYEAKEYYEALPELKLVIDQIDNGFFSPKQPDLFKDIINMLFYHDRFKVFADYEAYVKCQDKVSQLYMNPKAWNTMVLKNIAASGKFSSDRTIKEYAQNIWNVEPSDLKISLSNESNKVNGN
In short: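 Human liver GPa (1 μg/mL) assayed at 30 °C toward glycogen synthesis in 30 mM imidazole/HCl pH 6.8 with 60 mM KCl, 0.6 mM EDTA, 0.6 mM DTT, 0.2% w/v glycogen, no AMP, and varied Glc-1-P and inhibitor. Orthophosphate release was read spectrophotometrically at five time points; kinetic parameters were fitted by non-linear regression.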

[4] = target: T3, Glycogen phosphorylase, muscle form (Oryctolagus cuniculus) (UniProt P00489); experiment: Inhibition of rabbit muscle glycogen phosphorylase-b at 625 uM assessed as release of inorganic phosphate using glucose-1-phosphate as substrate in presence of AMP and glycogen by spectrophotometric method
T3 sequence (whole entry): T1 sequence (P00489 whole entry)

[5] = Inhibition of glycogen phosphorylase (unknown origin); set-up: species or system Homo sapiens

Row | Ki [1] [µM] | Ki [2] [µM] | Ki [3] [µM] | inhibition [4] | Ki [5] [µM] | Compound
1 | 1.19 | 0.84 | 2.02 | – | – | OC[C@H]1O[C@@H](c2nc(-c3ccc4c(c3)Cc3ccccc3-4)n[nH]2)[C@H](O)[C@@H](O)[C@@H]1O
2 | 20 | – | – | – | – | OC[C@H]1O[C@@H](c2nc(-c3ccc4cc5ccccc5cc4c3)n[nH]2)[C@H](O)[C@@H](O)[C@@H]1O
3 | 98.2 | – | – | – | – | NS(=O)(=O)c1ccc(-c2n[nH]c([C@@H]3O[C@H](CO)[C@@H](O)[C@H](O)[C@H]3O)n2)cc1
4 | 4.42 | 0.98 | 2.67 | – | – | O=C(O)c1ccc(-c2ccc(-c3n[nH]c([C@@H]4O[C@H](CO)[C@@H](O)[C@H](O)[C@H]4O)n3)cc2)cc1
5 | 2.38 | 2.09 | 2.23 | – | – | OC[C@H]1O[C@@H](c2nc(-c3ccc(-c4ccccc4)cc3)n[nH]2)[C@H](O)[C@@H](O)[C@@H]1O
6 | 11.5 | 3.38 | 8.91 | – | – | OC[C@H]1O[C@@H](c2nc(-c3cccc4ccccc34)n[nH]2)[C@H](O)[C@@H](O)[C@@H]1O
7 | 5.05 | 0.78 | 3.88 | – | – | O=C(O)c1ccc2cc(-c3n[nH]c([C@@H]4O[C@H](CO)[C@@H](O)[C@H](O)[C@H]4O)n3)ccc2c1
8 | – | – | – | inactive | – | CN(C)/C=N/S(=O)(=O)c1ccc(-c2n[nH]c([C@@H]3O[C@H](CO)[C@@H](O)[C@H](O)[C@H]3O)n2)cc1
9 | > 1500 | – | – | – | – | OC[C@H]1O[C@@H](c2nc(-c3ccc4ccc5cccc6ccc3c4c56)n[nH]2)[C@H](O)[C@@H](O)[C@@H]1O
11 | 68.2 | – | – | – | – | OC[C@H]1O[C@@H](c2nc(-c3cccc(-c4ccccc4)c3)n[nH]2)[C@H](O)[C@@H](O)[C@@H]1O
